Measured values as given in ChEMBL document CHEMBL1144731, “Structure-dependent inhibition of bladder and pancreatic cancer cell growth by 2-substituted glycyrrhetinic and ursolic acid derivatives” (Bioorg Med Chem Lett, 2008).

Key:
Format in all cases: functional, cell-based
[1] = Cytotoxicity against human KU7 cells
How it was run: (§1)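 Cells seeded at 3×10^4 per well in DMEM:Ham's F-12 with 2.5% charcoal-stripped FBS and allowed 24 h to attach. Then exposed to DMSO vehicle or compound, with medium and compound renewed every 48 h. Cell number counted at set times on a Coulter particle counter. Triplicate runs; IC50 obtained by linear regression.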

[2] = Cytotoxicity against human Panc28 cells; how it was run: as §1
[3] = Cytotoxicity against human 253JBV cells; how it was run: as §1
[4] = tested on: PANC-1; assay: Cytotoxicity against human Panc1 cells; how it was run: as §1

SMILES	IC50 [1]	IC50 [2]	IC50 [3]	IC50 [4]
COC(=O)[C@]12CC[C@@H](C)[C@H](C)[C@H]1C1=CC[C@@H]3[C@@]4(C)C=C(C(F)(F)F)C(=O)C(C)(C)[C@@H]4CC[C@@]3(C)[C@]1(C)CC2	0.47 µM	1.13 µM	0.17 µM	0.65 µM
COC(=O)[C@@]1(C)CC[C@]2(C)CC[C@]3(C)C(=CC(=O)[C@@H]4[C@@]5(C)C=C(C(F)(F)F)C(=O)C(C)(C)[C@@H]5CC[C@]43C)[C@@H]2C1	0.38 µM	1.14 µM	0.67 µM	0.82 µM
COC(=O)[C@@]1(C)CC[C@]2(C)CC[C@]3(C)[C@H](C(=O)C=C4[C@@]5(C)C=C(I)C(=O)C(C)(C)[C@@H]5CC[C@]43C)[C@@H]2C1	2.61 µM	3.66 µM	3.62 µM	4.45 µM
COC(=O)[C@@]1(C)CC[C@]2(C)CC[C@]3(C)C(=CC(=O)[C@@H]4[C@@]5(C)C=C(P(=O)(OC)OC)C(=O)C(C)(C)[C@@H]5CC[C@]43C)[C@@H]2C1	3.73 µM	8.14 µM	7.9 µM	6.11 µM
CC1(C)C(=O)C(C#N)=C[C@]2(C)[C@H]3C(=O)C=C4[C@@H]5C[C@@](C)(C(=O)O)CC[C@]5(C)CC[C@@]4(C)[C@]3(C)CC[C@@H]12	5.88 µM	7.32 µM	6.1 µM	3.81 µM
COC(=O)[C@]12CC[C@@H](C)[C@H](C)[C@H]1C1=CC[C@@H]3[C@@]4(C)CC[C@H](O)C(C)(C)[C@@H]4CC[C@@]3(C)[C@]1(C)CC2 [METHYL URSOLATE]	8.95 µM	10.6 µM	6.13 µM	11.8 µM
COC(=O)[C@@]1(C)CC[C@]2(C)CC[C@]3(C)[C@H](C(=O)C=C4[C@@]5(C)C=C(C(F)(F)F)C(=O)C(C)(C)[C@@H]5CC[C@]43C)[C@@H]2C1	1.37 µM	1.13 µM	0.36 µM	0.68 µM
COC(=O)[C@]12CC[C@@H](C)[C@H](C)[C@H]1C1=CC[C@@H]3[C@@]4(C)C=C(I)C(=O)C(C)(C)[C@@H]4CC[C@@]3(C)[C@]1(C)CC2	6.02 µM	13.5 µM	4.9 µM	6.91 µM
COC(=O)[C@@]1(C)CC[C@]2(C)CC[C@]3(C)C(=CC(=O)[C@@H]4[C@@]5(C)C=C(C#N)C(=O)C(C)(C)[C@@H]5CC[C@]43C)[C@@H]2C1	1.59 µM	1.8 µM	0.25 µM	1.22 µM
COC(=O)[C@@]1(C)CC[C@]2(C)CC[C@]3(C)C(=CC(=O)[C@@H]4[C@@]5(C)C=C(I)C(=O)C(C)(C)[C@@H]5CC[C@]43C)[C@@H]2C1	3.04 µM	12.8 µM	2.67 µM	4.08 µM
COC(=O)[C@]12CC[C@@H](C)[C@H](C)[C@H]1C1=CC[C@@H]3[C@@]4(C)C=C(C#N)C(=O)C(C)(C)[C@@H]4CC[C@@]3(C)[C@]1(C)CC2	0.3 µM	0.97 µM	0.17 µM	0.53 µM
COC(=O)[C@@]1(C)CC[C@]2(C)CC[C@]3(C)C(=CC(=O)[C@@H]4[C@@]5(C)C=C(S(C)(=O)=O)C(=O)C(C)(C)[C@@H]5CC[C@]43C)[C@@H]2C1	3.34 µM	9.75 µM	12 µM	7.69 µM
